Measurements pooled from the literature.
Lines come from different studies, so protocols differ.
Adra1b: Alpha-1B adrenergic receptor (Adra1b, Rattus norvegicus, UniProt P15823)
XDH: Xanthine dehydrogenase/oxidase (XDH, Bos taurus, UniProt P80457)
NT5E: 5'-nucleotidase (NT5E, Homo sapiens, UniProt P21589)

NC/C(=C\F)COc1cccc(Cn2c(=S)[nH]c(=O)c3[nH]cnc32)c1
inhibition (Adra1b; ligand displacement; radioligand; 10 µM): < 50%

O=C(NS(=O)(=O)c1ccccc1)c1cc2ccccc2n1Cc1ccc(C2CC2)c2ccccc12
inhibition (XDH; enzyme activity; inhibitor; absorbance; 10 µM): 2.49%

Cc1cc(O)c(-c2ccc([C@@H](C)CN(C)C)cc2)c2c1[nH]c(=O)c1sccc12
inhibition (Cyclin-dependent kinase 13 (CDK13, Homo sapiens, UniProt Q14004); enzyme activity; inhibitor; 0.1 µM): -1.62%

O=C(O[C@@H]1COC(=O)c2cc(O)c(O)c(O)c2-c2c(cc(O)c(O)c2O)C(=O)O[C@H]1[C@@H]1OC(=O)c2cc(O)c(O)c(O)c2-c2c(O)c(O)c(O)c3c2C(=O)O[C@H]1[C@@H]3O)c1cc(O)c(O)c(O)c1
inhibition (XDH; enzyme activity; inhibitor; 25 µg/mL): 29.8%

Cc1cccc(NC(=O)c2sc3nc(C)cc(C)c3c2N)n1
inhibition (NT5E; enzyme activity; inhibitor; 10 µM): -21%

C#Cc1cc(-c2cc(Nc3nc(N[C@@H](C)c4ccc(F)cn4)ncc3Cl)n[nH]2)ccc1C=O
inhibition (Mitogen-activated protein kinase kinase kinase kinase 5 (MAP4K5, Homo sapiens, UniProt Q9Y4K4); enzyme activity; inhibitor; 0.2 µM): 92%

N#Cc1c(C(F)(F)F)cc(-c2ccccc2)nc1SCC(=O)Nc1ccccc1
inhibition (NT5E; enzyme activity; inhibitor; 10 µM): 16%

O=C(O)/C=C/c1nccc2c3ccccc3n(Cc3ccc(Br)c4ccccc34)c12
inhibition (XDH; enzyme activity; inhibitor; absorbance; 10 µM): 17.8%

COCCOCCOCCNC(=O)c1sc2nc(-c3ccccc3)cc(C(F)(F)F)c2c1N
inhibition (NT5E; enzyme activity; inhibitor; 10 µM): -9%

O=C(O)CCc1nccc2c3ccccc3n(Cc3ccc(Br)c4ccccc34)c12
inhibition (XDH; enzyme activity; inhibitor; absorbance; 10 µM): 16.4%

CCN1/C(=C/C(C)=O)Sc2ccc(F)cc21
inhibition (Adra1b; ligand displacement; radioligand; 10 µM): 4.13%

Oc1ncnc2[nH]ncc12
inhibition (XDH; enzyme activity; inhibitor; 25 µg/mL): > 90%
